Screening results (PubChem)
The sample as a whole holds a higher share of hits than the screen did.
PTEN del growth: growth suppressors of cells with PTEN tumor suppressor deletion. 1.2% of 140,000 active. viability, % at 10 µM. HCT116 PTEN-null viability, CellTiter-Glo, 60 h; active compounds read low;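 active = viability at or below a set limit, 4 SD under the median of all tested compounds, cut at about 3.7% in these data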;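 note: PTEN knockout HCT116 line with beta catenin targeted HCT116 as companion control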
bCat KO growth: beta-catenin-lacking colon tumor cell growth suppression. viability, % at 10 µM. HCT116 beta-catenin knockout viability, CellTiter-Glo, 60 h; active compounds read low. 1.5% of 140,000 active. AID 818;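 active = viability at or under a set limit, the compound median less 4 SD, cut at about 6% in these data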
H69AR growth 86K: growth inhibitors of human H69AR lung tumor cells. H69AR lung tumor viability, ATP luminescence, 72 h; active compounds read low. viability, % at 10 µM. 6% of 85,000 active;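 active = viability at or below 40%; inactive = viability above 40%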;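 note: multidrug resistant small cell line overexpressing MRP-1 efflux transporter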
Lung fibro prol: blocks proliferation of human lung fibroblasts. LL 47 human lung fibroblast viability, ATP luminescence; active compounds read low. viability, % at 10 µM. 1.1% of 85,000 active. AID 719;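 active = viability at or below 50% in the single dose screen; inactive = viability above 50%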;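 note: compound exposure lasted 72 h before the ATP readout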
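Test system: LL 47 human lung fibroblasts; Quantity: 1,150 cells/well; Buffer or medium: IMEM plus 15% FBS; Dosing: tenfold compound dosing solution, DMSO at 0.1%; Timing: overnight cell rest, 72 h compound treatment at 37 °C; Detection: ATP-based CellTiter-Glo luminescent readout; Read-out basis: viability percentage against median untreated-cell control; Controls: cell-only wells, no compound.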
HUVEC inhibit: human endothelial cell proliferation inhibition; HUVEC proliferation, CellTiter-Glo luminescence, 72 h; active compounds read low; viability, % at 10 µM (by protocol); 1.1% of 86,000 active; AID 648;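 active = viability at or below 30%; inactive = viability above 30%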
Large screens that a line does not name were inactive.

COCCN(CCOC)S(=O)(=O)c1ccc(C(=O)Nc2nnc(C)o2)cc1	none (no result: H69AR growth 86K, Lung fibro prol, HUVEC inhibit)
O=S(=O)(NCc1ccccc1)c1ccc(S(=O)(=O)N2CCCCC2)cc1	none
Brc1cccc(-c2n[nH]c(-c3ccccc3)n2)c1	H69AR growth 86K 40
O=C(/C=C/c1cccc([N+](=O)[O-])c1)NCCSCc1cccc(Cl)c1	none (no result: H69AR growth 86K, Lung fibro prol, HUVEC inhibit)
O=C(CSCCN1C(=O)c2ccccc2C1=O)Nc1ccc2ccccc2c1	none (no result: H69AR growth 86K, Lung fibro prol, HUVEC inhibit)
C=CCn1c(SCC(=O)Nc2cc(C)on2)nc2sc3c(c2c1=O)CCCC3	none (no result: H69AR growth 86K, Lung fibro prol, HUVEC inhibit)
Cc1cc(C)c(C)c(OC(=O)c2sc(Cl)nc2C)c1	PTEN del growth 2.3, bCat KO growth 1.7 (no result: H69AR growth 86K, Lung fibro prol, HUVEC inhibit)
COc1ccc(C2c3c(oc4ccccc4c3=O)C(=O)N2CCN2CCOCC2)cc1OC (stereo unspecified)	none (no result: PTEN del growth, bCat KO growth)
CCCCOc1c(Br)cc(/C=N/O)cc1OCC	H69AR growth 86K 2.0, HUVEC inhibit 21
COc1ccc(-c2cc(-c3cccs3)c(C#N)c(SCC(=O)NCc3ccco3)n2)cc1	H69AR growth 86K 22
Nc1nc(Nc2cccc3ccccc23)nc(C2CCCC2=O)n1 (stereo unspecified)	H69AR growth 86K 0.8, HUVEC inhibit 15
CCN(CC(=O)Nc1cccc(OC)c1)c1ncnc2sc(C)c(C)c12	none (no result: H69AR growth 86K, Lung fibro prol, HUVEC inhibit)
CCOC(=O)C1=C(N)n2c(s/c(=C\c3cccnc3)c2=O)=C(C(=O)OCC)C1c1cccnc1 (stereo unspecified)	none (no result: PTEN del growth, bCat KO growth)
CCOC(=O)c1cnn(-c2sc(C(=O)OCC)c(C)c2C(=O)OCC)c1N	H69AR growth 86K 24 (no result: PTEN del growth, bCat KO growth)
CCOC(=O)C1=C(C)N=c2s/c(=C\c3ccc(OC(C)=O)c(OCC)c3)c(=O)n2C1/C=C/c1ccccc1 (stereo unspecified)	none (no result: H69AR growth 86K, Lung fibro prol, HUVEC inhibit)
CC1=C(C(=O)Nc2ccccc2C)C(c2ccc(C)o2)n2c(s/c(=C/c3ccccc3)c2=O)=N1 (stereo unspecified)	bCat KO growth 1.1
CCOC(=O)c1cnc(-n2nc(C)cc2C)nc1NCc1ccc2c(c1)OCO2	HUVEC inhibit 24
C=CCOC(=O)C1=C(C)NC(SCC(=O)Nc2nccs2)=C(C#N)C1c1ccc(Cl)cc1 (stereo unspecified)	none
COc1ccc2nc(/N=C/c3c(C)[nH]n(-c4ccc(C)cc4)c3=O)sc2c1	none (no result: H69AR growth 86K, Lung fibro prol, HUVEC inhibit)
Cc1ccc(C(NC(=O)C(C)C)c2cc([N+](=O)[O-])c3cccnc3c2O)cc1 (stereo unspecified)	none (no result: H69AR growth 86K, Lung fibro prol, HUVEC inhibit)
COc1ccccc1NC(=O)COc1ccc(/C=N/NC(=O)CSCc2ccc(Cl)cc2)cc1	PTEN del growth 2.2, bCat KO growth 3.2 (no result: H69AR growth 86K, Lung fibro prol, HUVEC inhibit)
CCCCOc1ccc(C(=O)NNC(=S)NC(=O)CC)cc1	bCat KO growth 4.5 (no result: H69AR growth 86K, Lung fibro prol, HUVEC inhibit)
CC1(C)Cc2c(cnn2-c2ccccc2)-c2c1c1ccccc1n2CC(O)CBr (stereo unspecified)	H69AR growth 86K 16
CCCC(=O)Nc1ccccc1Sc1ncnc2scc(-c3ccccc3)c12	none (no result: H69AR growth 86K, Lung fibro prol, HUVEC inhibit)
CCCSc1nc2c(cnn2-c2ccccc2)c(=O)[nH]1	none
CC1CCN(c2nc3ccc(C(=O)N4CCN(Cc5ccc6c(c5)OCO6)CC4)cc3s2)CC1	none
Cc1nc2cc(N3CCCCC3)c(NC(=O)c3cccnc3)cc2c(=O)n1Cc1ccccc1	H69AR growth 86K 33, Lung fibro prol 38
COc1ccccc1NS(=O)(=O)c1cc(NC(=O)Nc2ccc(Cl)cc2Cl)ccc1N1CCCCC1	none (no result: H69AR growth 86K, Lung fibro prol, HUVEC inhibit)
COc1ccc(N(CC(=O)Nc2cc(C)ccc2OC)S(=O)(=O)c2c(C)noc2C)cc1	H69AR growth 86K 13
O=C(NCCSCc1c(F)cccc1Cl)c1ccc(CN2CCOCC2)cc1	none (no result: H69AR growth 86K, Lung fibro prol, HUVEC inhibit)
CCOC(=O)c1sc(NC(=O)c2ccc(S(=O)(=O)N3CCCCC3)cc2)nc1-c1ccccc1	none (no result: H69AR growth 86K, Lung fibro prol, HUVEC inhibit)
Cn1cc(C(=O)c2ccc(Cl)cc2Cl)cc1C(=O)N/N=C(\N)COc1ccc(Cl)cc1Cl	H69AR growth 86K 18
O=C(N/N=C\c1ccc([N+](=O)[O-])s1)c1cncc(Br)c1	PTEN del growth 1.5, bCat KO growth 3.4 (no result: H69AR growth 86K, Lung fibro prol, HUVEC inhibit)
CC(=O)c1cn(CC(=O)Nc2ccc(C)cc2C)c2ccccc12	none
C=CCOC(=O)C1=C(C)NC(SC)=C(C#N)C1c1ccc(OCC)cc1 (stereo unspecified)	H69AR growth 86K 38.7
Cc1nn(-c2ccccn2)c2nc(-c3cccs3)cc(C(=O)NCc3ccco3)c12	H69AR growth 86K 16
CCOC(=O)c1c(NC(=O)c2ccc(-n3cnnn3)cc2)sc2c1CCCC2	bCat KO growth 3.4, H69AR growth 86K 2.1 (no result: Lung fibro prol)
N=C1N(/N=C/c2ccccc2)C(=Nc2ccccc2)C(=S)N1c1ccccc1	H69AR growth 86K 1.6
O=C(NC1CCCCC1)C(c1ccccc1)N(Cc1ccc2c(c1)OCO2)C(=O)c1cnsn1 (stereo unspecified)	H69AR growth 86K 38
C/C(=N\NC(=O)c1cc(-c2cccc([N+](=O)[O-])c2)n[nH]1)c1ccccc1O	PTEN del growth 2.9 (no result: H69AR growth 86K, Lung fibro prol, HUVEC inhibit)
O=C(NCc1cccc(F)c1)c1noc2c1CCCC2	H69AR growth 86K 40
